Results taken from ChEMBL document CHEMBL4052605, “Lissoclibadin 1, a Polysulfur Aromatic Alkaloid from the Indonesian Ascidian Lissoclinum cf. badium, Induces Caspase-Dependent Apoptosis in Human Colon Cancer Cells and Suppresses Tumor Growth in Nude Mice” (J Nat Prod, 2017).

Tests used:
HCT-15 = assay: Antiproliferative activity against human HCT15 cells after 24 hrs by WST-1 assay; type: functional, cell-based; details: HCT-15, 24 h
How it was run: (§1)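 WST-1 viability assay. Cells seeded at 5 × 10^3 per well and grown 24 h, then given lissoclibadins at 0.1−40 μM (etoposide 1.0−100 μM) in triplicate for 24 h. WST-1 added and absorbance read 4 h later at 450 nm, background subtracted at 650 nm. Viability expressed as % of control; IC50 taken as 50% inhibition of viability. Three experiments, mean ± SD.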

HeLa S3 = assay: Antiproliferative activity against human HeLaS3 cells after 24 hrs by WST-1 assay; type: functional, cell-based; details: HeLa S3, 24 h; how it was run: as §1

IC50 (HCT-15): 19.7 µM
IC50 (HeLa S3): 43.1 µM
Structure (SMILES): COc1cc([C@@H]2c3cc4c(cc3[C@@H](O[C@@H]3O[C@@H]5CO[C@@H](C)O[C@H]5[C@H](O)[C@H]3O)[C@H]3COC(=O)[C@H]23)OCO4)cc(OC)c1O [ETOPOSIDE]
